Reference: the RNAGym collection of RNA variant scans (doi:10.1038/nmeth.2970)

B1: NELF-E aptamer (parent)
chain: CCCAACGACUGCCGAGCGAGAUUACGCUUGAGCGCCCCACUGAGGAUGCCCACGGGCGAUUGGGGCACGG

Variants of: B1
Assay: HiTS-RAP
Details: with NELF-E (Drosophila)
Procedure, shortened: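 Aptamer DNA templates carrying a T7 promoter and ter site were sequenced on an Illumina GAIIx flowcell, then transcribed in situ by T7 RNA polymerase and halted by GST-Tus (30 minutes, 37°C). Clusters were imaged after 30-minute room-temperature equilibration with NELF-E-mOrange at 0.064 to 1000 nM in HEPES binding buffer, and only the first binding curve was used. Intensities were normalised to sequencing intensity and averaged per sequence. Kd came from weighted Hill fits, keeping fits with variance below 1,000,000.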

Row | Variant | Kd [nM]
1 | CCCAUCGACUGCCGAGCGAGAUUACGCUUGAGCGCCCCACUAAGGAUGCCCACGGGCGAUUGGGGCACGG [A5U G42A] | 67.8
2 | CCCAACGACUGCCGAGCGAGAUGACGCUUGAGCGUCCCACUGAGGAUGCCCACGGGCGAUUGGGGCACGG [U23G C35U] | 11.5
3 | CCCGACGACUGCCGAGCGAGAUUACGCUUGAGCGCCCCACUGAGGAUGCCCACGGGCGAAUGGGGCACGG [A4G U60A] | 10.6
4 | CCCAACGACUGGCGAGCGAGAUUACGCUUGAGCGCCCCACUGAGGAUGCCCACGGGCGAUUGGGGCGCGG [C12G A67G] | 6.86
5 | CCCGACGACUGCCGAGCGAGAAUACGCUUGAGCGCCCCACUGAGGAUGCCCACGGGCGAUUGGGGCACGG [A4G U22A] | 6.17
6 | CCCAACGAGUGCCGAGCGAGAUUACGCUUGAGCGCCCCACUGAGGAUGCCCACGGGUGAUUGGGGCACGG [C9G C57U] | 7.56
7 | CCCAACGACUGCCGAGCGAGAUUACGCUUGAGCGCCCCACUGAGGGUGCCCACGGGCGAUUGGGGCGCGG [A46G A67G] | 36.2
8 | CCCAACUACUGCCGAGCGAGAUUACGCUUGAGCUCCCCACUGAGGAUGCCCACGGGCGAUUGGGGCACGG [G7U G34U] | 7.8
9 | CCCAACGACUGGCGAGCGAUAUUACGCUUGAGCGCCCCACUGAGGAUGCCCACGGGCGAUUGGGGCACGG [C12G G20U] | 7.97
10 | CCCAGCGACUGCCGAGCAAGAUUACGCUUGAGCGCCCCACUGAGGAUGCCCACGGGCGAUUGGGGCACGG [A5G G18A] | 5.15
11 | CCCAACGACUGCCGAGCGAGAUGACGCUUGAGCGCCCCACUGAGGAUGCCCACGGGCGAUUUGGGCACGG [U23G G62U] | 9.09
12 | CCCAACGACUUCCGAGCGAGAUUACGCUUGAGCGCCCCACUGAGGAUGCCCACGGGCGAUUGAGGCACGG [G11U G63A] | 19.4
13 | CCCAACGACUGACGAGCGAGAUUGCGCUUGAGCGCCCCACUGAGGAUGCCCACGGGCGAUUGGGGCACGG [C12A A24G] | 5.99
14 | CCCAACGACGGCCGAGCGAGAUUACGCUUGAGCGCCCCACUGAGGAUGCCCACGAGCGAUUGGGGCACGG [U10G G55A] | 8.64
15 | CCCAGGGACUGCCGAGCGAGAUUACGCUUGAGCGCCCCACUGAGGAUGCCCACGGGCGAUUGGGGCACGG [A5G C6G] | 5.46
16 | CCCAACGACUGCCGUGGGAGAUUACGCUUGAGCGCCCCACUGAGGAUGCCCACGGGCGAUUGGGGCACGG [A15U C17G] | 7.12
17 | CCCAACGACUGCGGAGCGAGAUUACGCUUGAGCGCCCCACUGAGGAUGCCCACGGGCGAUCGGGGCACGG [C13G U61C] | 73.4
18 | CCCAACGACGGCCGAGCGAGAUUACGCUUGAGCGCCCCACUGAGGAUGCCCACGGGCGAGUGGGGCACGG [U10G U60G] | 6.36
19 | CCCAACGACUGCCGAGCGAGAUUACGCUUGUGCGCCCCUCUGAGGAUGCCCACGGGCGAUUGGGGCACGG [A31U A39U] | 38.1

Row | Variant | Kd [nM]
20 | CCCAACGACUGCCGAGCGAGAUUACGCCGGAGCGCCCCACUGAGGAUGCCCACGGGCGAUUGGGGCACGG [U28C U29G] | 8.69
21 | CCCGACGACUGCCGAGCGAGAUUACGCUUGAGCCCCCCACUGAGGAUGCCCACGGGCGAUUGGGGCACGG [A4G G34C] | 10.8
22 | CCCAGCGACUGCCGAGCGAGAUUACGCUUGAGCGCCCCACUGAGGAUGCCCAUGGGCGAUUGGGGCACGG [A5G C53U] | 4.59
23 | CCCAACGACUGCCGAGCGAGAUUGCGCUUGAGCGCCCCACUGAGGGUGCCCACGGGCGAUUGGGGCACGG [A24G A46G] | 11.5
24 | CCCGACGUCUGCCGAGCGAGAUUACGCUUGAGCGCCCCACUGAGGAUGCCCACGGGCGAUUGGGGCACGG [A4G A8U] | 6.21
25 | CCCGACGCCUGCCGAGCGAGAUUACGCUUGAGCGCCCCACUGAGGAUGCCCACGGGCGAUUGGGGCACGG [A4G A8C] | 6.29
26 | CCCAACGAGUGCCGAGCGAGAUUACGCUUGAGCGUCCCACUGAGGAUGCCCACGGGCGAUUGGGGCACGG [C9G C35U] | 14.3
27 | CCCAACGACUGCGGAGCGAGAUUACGCUUGAGCGCCCCACUGAGGAUGCCCACGGUCGAUUGGGGCACGG [C13G G56U] | 4.87
28 | CCCAACGACGGCCGAGCUAGAUUACGCUUGAGCGCCCCACUGAGGAUGCCCACGGGCGAUUGGGGCACGG [U10G G18U] | 5.3
29 | CCCAACGAGUGCCGAGCGAGAGUACGCUUGAGCGCCCCACUGAGGAUGCCCACGGGCGAUUGGGGCACGG [C9G U22G] | 5.5
30 | CCCAACGUCUGCCGAGCGAGAUUACGCUUGGGCGCCCCACUGAGGAUGCCCACGGGCGAUUGGGGCACGG [A8U A31G] | 8.05
31 | CCCAACGAGUGCCGAGCGAGAUUACGUUUGAGCGCCCCACUGAGGAUGCCCACGGGCGAUUGGGGCACGG [C9G C27U] | 4.83
32 | CCCAACGACUGCCGAGCGGGAUUACGCCUGAGCGCCCCACUGAGGAUGCCCACGGGCGAUUGGGGCACGG [A19G U28C] | 9.82
33 | CCCAACGACUGCCGAGCGAGAUUGCGCUUAAGCGCCCCACUGAGGAUGCCCACGGGCGAUUGGGGCACGG [A24G G30A] | 5.17
34 | CCCAACGACUGCCGAGCGAGAUUACGGUUGAGCGCCCCACUGAGGAUGCCCACGGGCGAUUGGGGCACGG [C27G] | 5.01
35 | CCCGACGACUGCCGAGCGAGAUUACGCUUGAGCGCCGCACUGAGGAUGCCCACGGGCGAUUGGGGCACGG [A4G C37G] | 6.99
36 | CCCAACGACUGCCGAGCGAGAUUACGCUUGAGCGCCCCACUGAGUAUGCCCACGGGCGAUUGGGGCACGG [G45U] | 6.76
37 | CCCAACGAGUGCCGAGCGAGAUUACGCUUAAGCGCCCCACUGAGGAUGCCCACGGGCGAUUGGGGCACGG [C9G G30A] | 4.33
38 | CCCAACGACUGCCGAUCGAGAUUACGCUUGAGCGCCCCACUGAGGAUGCCCUCGGGCGAUUGGGGCACGG [G16U A52U] | 19.7
